# ChEMBL document CHEMBL3588859, “Structure activity relationship study of Mezzettiasides natural products and their four new disaccharide analogues for anticancer/antibacterial activity” (Medchemcomm, 2014)
# Tests used:
# Bacillus subtilis = assay: Antibacterial activity against Bacillus subtilis JH642 expressing trpC2 pheA assessed as reduction in bacterial growth incubated for 18 to 24 hrs by broth dilution method; format: functional
# NCI-H460 = assay: Anticancer activity against human NCI-H460 cells assessed as reduction in cell viability incubated for 48 hrs by MTT assay; format: functional, cell-based; conditions: NCI-H460, 48 h
# Escherichia coli = assay: Antibacterial activity against Escherichia coli BAS901 expressing delta-imp assessed as reduction in bacterial growth incubated for 18 to 24 hrs by broth dilution method; format: functional
# Summary of the method: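 The imp strain was grown in LB with kanamycin at 50 μg/mL overnight, diluted 10-fold, and shaken at 37 °C for 45 min to 2 h (about 10^8 CFU/mL). Diluted about 1000-fold to 10^5 CFU/mL. Drug stocks were 25 mM in DMSO, made up at 4X, and serially diluted 1:2 over seven concentrations. OD600 was read.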
# Staphylococcus aureus [1] = assay: Antibacterial activity against methicillin-sensitive Staphylococcus aureus HG003 assessed as reduction in bacterial growth incubated for 18 to 24 hrs by broth dilution method; format: functional
# Summary of the method: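 Cultured overnight in Mueller Hinton Broth, diluted 10-fold, and shaken at 37 °C for 45 min to 2 h (about 10^8 CFU/mL). Diluted about 1000-fold to 10^5 CFU/mL. Compounds came from 25 mM DMSO stocks, were prepared at 4X, and were serially diluted 1:2 to seven concentrations. OD600 was recorded.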
# Staphylococcus aureus [2] = assay: Antibacterial activity against methicillin-resistant Staphylococcus aureus MW2 assessed as reduction in bacterial growth incubated for 18 to 24 hrs by broth dilution method; format: functional
# Summary of the method: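 Broth […] per NCCLS M7-A6. S. aureus grown overnight in Mueller Hinton Broth, diluted 10-fold, shaken at 37 °C for 45 min–2 h to approx. 10^8 CFU/mL, then diluted ~1000-fold to 10^5 CFU/mL. Compounds from 25 mM DMSO stocks, 1:2 serial dilution over seven concentrations.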
# Enterococcus faecium = assay: Antibacterial activity against Enterococcus faecium assessed as reduction in bacterial growth incubated for 18 to 24 hrs by broth dilution method; format: functional
# Summary of the method: (§1)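 Grown in Brain Heart Infusion broth overnight, diluted 10-fold, and shaken at 37 °C for 45 min to 2 h (about 10^8 CFU/mL). Diluted about 1000-fold to 10^5 CFU/mL. Compounds came from 25 mM DMSO stocks, were made up at 4X working strength, and were serially diluted 1:2 over seven concentrations in microtiter wells. OD600 was read.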
# Enterococcus faecalis = assay: Antibacterial activity against Enterococcus faecalis assessed as reduction in bacterial growth incubated for 18 to 24 hrs by broth dilution method; format: functional; summary of the method: as §1
# Lu1 = assay: Anticancer activity against human Lu1 cells assessed as reduction in cell viability incubated for 48 hrs by MTT assay; format: functional; conditions: Lu1, 48 h, read-out: ED50 (the source's name)
# [3] = Anticancer activity against human […] cells assessed as reduction in cell viability incubated for 48 hrs by MTT assay; format: functional; conditions: read-out: ED50 (the source's name)
# KB = assay: Anticancer activity against human KB cells assessed as reduction in cell viability incubated for 48 hrs by MTT assay; format: functional; conditions: read-out: ED50 (the source's name)
Structure (SMILES),MIC (Bacillus subtilis) [µM],IC50 (NCI-H460) [µM],EC50 (KB) [µM],MIC (Escherichia coli) [µM],MIC (Staphylococcus aureus [1]) [µM],MIC (Staphylococcus aureus [2]) [µM],MIC (Enterococcus faecium) [µM],MIC (Enterococcus faecalis) [µM],EC50 (Lu1) [µM],EC50 [3] [µM]
CCCCCCCCCCCCO[C@@H]1O[C@@H](C)[C@H](O[C@@H]2O[C@@H](C)[C@H](OC(C)=O)[C@@H](O[C@@H]3O[C@@H](C)[C@H](OC(C)=O)[C@@H](O[C@@H]4O[C@@H](C)[C@H](O)[C@@H](O)[C@H]4OC(C)=O)[C@H]3OC(C)=O)[C@H]2O)[C@@H](O)[C@H]1O,8,–,–,–,–,–,–,–,–,–
CCCCCCCCCCCCO[C@@H]1O[C@@H](C)[C@H](O[C@@H]2O[C@@H](C)[C@H](OC(C)=O)[C@@H](O[C@@H]3O[C@@H](C)[C@H](O)[C@@H](O[C@@H]4O[C@@H](C)[C@H](OC(C)=O)[C@@H](O)[C@H]4O)[C@H]3OC(C)=O)[C@H]2O)[C@@H](O)[C@H]1O,8,–,–,–,–,–,–,–,–,–
CCCCCCCCO[C@@H]1O[C@@H](C)[C@H](OC(=O)CCCCC)[C@@H](O[C@@H]2O[C@@H](C)[C@H](OC(C)=O)[C@@H](O[C@@H]3O[C@@H](C)[C@H](OC(C)=O)[C@@H](O[C@@H]4O[C@@H](C)[C@H](O)[C@@H](OC(C)=O)[C@H]4O)[C@H]3O)[C@H]2OC(C)=O)[C@H]1O,> 128,40,–,–,–,–,–,–,–,–
CCCCCCCCO[C@@H]1O[C@@H](C)[C@H](OC(=O)CCCCC)[C@@H](O[C@@H]2O[C@@H](C)[C@H](OC(C)=O)[C@@H](O[C@@H]3O[C@@H](C)[C@H](OC(C)=O)[C@@H](O[C@@H]4O[C@@H](C)[C@H](O)[C@@H](O)[C@H]4OC(C)=O)[C@H]3O)[C@H]2OC(C)=O)[C@H]1O,64,259,–,> 32,> 32,> 32,> 32,32,–,–
CCCCCCCCO[C@@H]1O[C@@H](C)[C@H](OC(=O)CCCCC)[C@@H](O[C@@H]2O[C@@H](C)[C@H](OC(C)=O)[C@@H](O[C@@H]3O[C@@H](C)[C@H](OC(C)=O)[C@@H](O[C@@H]4O[C@@H](C)[C@H](O)[C@@H](O)[C@H]4O)[C@H]3O)[C@H]2OC(C)=O)[C@H]1O,32,18,–,> 32,> 32,> 32,> 32,32,–,–
CCCCCCCCO[C@@H]1O[C@@H](C)[C@H](OC(=O)CCCCC)[C@@H](O[C@@H]2O[C@@H](C)[C@H](OC(C)=O)[C@@H](OC(=O)CCC)[C@H]2OC(C)=O)[C@H]1O,> 128,32,–,–,–,–,–,–,–,–
CCCCCCCCO[C@@H]1O[C@@H](C)[C@H](OC(=O)CCCCC)[C@@H](O[C@@H]2O[C@@H](C)[C@H](OC(C)=O)[C@@H](OC(=O)CC(C)C)[C@H]2OC(C)=O)[C@H]1O,> 128,79,–,–,–,–,–,–,–,–
CCCCCCCCCCCCO[C@@H]1O[C@@H](C)[C@H](O[C@@H]2O[C@@H](C)[C@H](OC(C)=O)[C@@H](O[C@@H]3O[C@@H](C)[C@H](OC(C)=O)[C@@H](O)[C@H]3OC(C)=O)[C@H]2O)[C@@H](O)[C@H]1O,32,–,–,–,–,–,–,–,–,–
CCCCCCCCO[C@@H]1O[C@@H](C)[C@H](OC(=O)CCCCC)[C@@H](O[C@@H]2O[C@@H](C)[C@H](OC(C)=O)[C@@H](O[C@@H]3O[C@@H](C)[C@H](OC(C)=O)[C@@H](OC(C)=O)[C@H]3O)[C@H]2OC(C)=O)[C@H]1O [MEZZETTIASIDE 3],> 128,10,17,–,–,–,–,–,14,6
CCCCCCCCO[C@@H]1O[C@@H](C)[C@H](OC(=O)CCCCC)[C@@H](O[C@@H]2O[C@@H](C)[C@H](OC(C)=O)[C@@H](O[C@@H]3O[C@@H](C)[C@H](OC(C)=O)[C@@H](O)[C@H]3O)[C@H]2OC(C)=O)[C@H]1O [MEZZETTIASIDE 4],8,9,19,> 32,32,> 32,16,16,25,8
CCCCCCCCO[C@@H]1O[C@@H](C)[C@H](OC(=O)CCCCC)[C@@H](O[C@@H]2O[C@@H](C)[C@H](OC(C)=O)[C@@H](O[C@@H]3O[C@@H](C)[C@H](O)[C@@H](O)[C@H]3OC(C)=O)[C@H]2OC(C)=O)[C@H]1O [MEZZETTIASIDE 8],16,24,> 20,> 32,> 32,> 32,> 32,> 32,25,10
CCCCCCCCO[C@@H]1O[C@@H](C)[C@H](OC(=O)CCCCC)[C@@H](O[C@@H]2O[C@@H](C)[C@H](O)[C@@H](OC(C)=O)[C@H]2OC(C)=O)[C@H]1O [MEZZETTIASIDE 9],16,151,19,> 32,> 32,> 32,> 32,32,9,> 20
CCCCCCCCO[C@@H]1O[C@@H](C)[C@H](OC(=O)CCCCC)[C@@H](O[C@@H]2O[C@@H](C)[C@H](OC(C)=O)[C@@H](O)[C@H]2OC(C)=O)[C@H]1O [MEZZETTIASIDEIDE 10],> 128,> 500,> 20,–,–,–,–,–,> 20,> 20

# Second part, led by results:
MIC (Bacillus subtilis) [µM],IC50 (NCI-H460) [µM],EC50 (KB) [µM],Structure (SMILES),MIC (Escherichia coli) [µM],MIC (Staphylococcus aureus [1]) [µM],MIC (Staphylococcus aureus [2]) [µM],MIC (Enterococcus faecium) [µM],MIC (Enterococcus faecalis) [µM],EC50 (Lu1) [µM],EC50 [3] [µM]
8,–,–,CCCCCCCCCCCCO[C@@H]1O[C@@H](C)[C@H](O[C@@H]2O[C@@H](C)[C@H](OC(C)=O)[C@@H](O[C@@H]3O[C@@H](C)[C@H](O)[C@@H](OC(C)=O)[C@H]3OC(C)=O)[C@H]2O)[C@@H](O)[C@H]1O,–,–,–,–,–,–,–
4,8,–,CCCCCCCCCCCCO[C@@H]1O[C@@H](C)[C@H](O[C@@H]2O[C@@H](C)[C@H](OC(C)=O)[C@@H](O[C@@H]3O[C@@H](C)[C@H](OC(C)=O)[C@@H](O[C@@H]4O[C@@H](C)[C@H](OC(C)=O)[C@@H](O)[C@H]4OC(C)=O)[C@H]3OC(C)=O)[C@H]2O)[C@@H](O)[C@H]1O,–,–,–,–,–,–,–
> 128,141,–,CCCCCCCCO[C@@H]1O[C@@H](C)[C@H](OC(=O)CCCCC)[C@@H](O[C@@H]2O[C@@H](C)[C@H](OC(C)=O)[C@@H](OC(=O)C(C)(C)C)[C@H]2OC(C)=O)[C@H]1O,–,–,–,–,–,–,–
> 128,47,–,CCCCCCCCO[C@@H]1O[C@@H](C)[C@H](OC(=O)CCCCC)[C@@H](O[C@@H]2O[C@@H](C)[C@H](OC(C)=O)[C@@H](OC(=O)C(C)C)[C@H]2OC(C)=O)[C@H]1O,–,–,–,–,–,–,–
4,–,–,CCCCCCCCCCCCO[C@@H]1O[C@@H](C)[C@H](O[C@@H]2O[C@@H](C)[C@H](OC(C)=O)[C@@H](O[C@@H]3O[C@@H](C)[C@H](OC(C)=O)[C@@H](O[C@@H]4O[C@@H](C)[C@H](OC(C)=O)[C@@H](O)[C@H]4O)[C@H]3OC(C)=O)[C@H]2O)[C@@H](O)[C@H]1O,–,–,–,–,–,–,–
> 128,17,7,CCCCCCCCO[C@@H]1O[C@@H](C)[C@H](OC(=O)CCCCC)[C@@H](O[C@@H]2O[C@@H](C)[C@H](OC(C)=O)[C@@H](O[C@@H]3O[C@@H](C)[C@H](OC(C)=O)[C@@H](O)[C@H]3OC(C)=O)[C@H]2OC(C)=O)[C@H]1O [MEZZETTIASIDE 2],–,–,–,–,–,10,5
> 128,15,20,CCCCCCCCO[C@@H]1O[C@@H](C)[C@H](OC(=O)CCCCC)[C@@H](O[C@@H]2O[C@@H](C)[C@H](OC(C)=O)[C@@H](OC(C)=O)[C@H]2OC(C)=O)[C@H]1O [MEZZETTIASIDE 11],–,–,–,–,–,9,14
